# Measurements taken from BindingDB's records for doi:10.1016/j.bmcl.2007.03.055 (Pharmacopeia Drug Discovery, 2007).
# Target: Amyloid-beta precursor protein (Homo sapiens, UniProt P05067)
# Assay: Inhibition of gamma-secretase
# Procedure, shortened: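 Membrane preparation (5.0 µg total protein, in 20 mM Hepes pH 5.0, 5 mM EDTA) incubated 2 h at 37 °C with compound serially diluted in DMSO then in start buffer (Hepes pH 7.5, 5 mM EDTA); 2% DMSO final. Quenched with Tris/NaCl/BSA/Triton mix carrying biotin-W02 and Europium-labelled G2-10 (both Aβ40-specific) plus allophycocyanin-streptavidin. Signal developed 2–16 h at room temperature; HTRF at 665 nm. IC50 as mean of ≥2 determinations.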
# Sequence of Amyloid-beta precursor protein (P05067 whole entry): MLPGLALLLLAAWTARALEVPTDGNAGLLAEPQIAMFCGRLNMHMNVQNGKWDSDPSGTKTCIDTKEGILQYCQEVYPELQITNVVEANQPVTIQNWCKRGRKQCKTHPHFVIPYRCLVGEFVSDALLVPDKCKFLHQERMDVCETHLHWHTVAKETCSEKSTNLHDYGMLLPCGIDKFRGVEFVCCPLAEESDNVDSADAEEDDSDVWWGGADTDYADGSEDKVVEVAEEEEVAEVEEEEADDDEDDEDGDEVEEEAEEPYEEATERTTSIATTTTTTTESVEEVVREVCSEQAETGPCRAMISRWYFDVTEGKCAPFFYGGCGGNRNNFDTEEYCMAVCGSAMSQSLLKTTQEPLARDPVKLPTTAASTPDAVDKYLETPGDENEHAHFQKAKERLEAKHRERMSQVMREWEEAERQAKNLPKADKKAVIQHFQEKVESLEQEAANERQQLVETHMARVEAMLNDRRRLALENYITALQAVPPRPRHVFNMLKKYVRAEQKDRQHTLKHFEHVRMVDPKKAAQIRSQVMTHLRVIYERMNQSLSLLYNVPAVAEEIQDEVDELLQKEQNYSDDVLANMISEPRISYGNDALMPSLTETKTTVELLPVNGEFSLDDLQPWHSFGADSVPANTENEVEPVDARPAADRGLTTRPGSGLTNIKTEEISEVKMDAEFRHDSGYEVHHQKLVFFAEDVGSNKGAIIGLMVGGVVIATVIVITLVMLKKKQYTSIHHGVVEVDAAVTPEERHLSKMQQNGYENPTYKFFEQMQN
row,SMILES,IC50 [nM]
1,"CN1CCCC1CCNC(=O)OCCCC1CCc2ccccc2N1S(=O)(=O)c1ccc(Cl)cc1 (stereo unspecified) [3-(1-(4-chlorophenylsulfonyl)-1,2,3,4-tetrahydroquinolin-2-yl)propyl 2-(1-methylpyrrolidin-2-yl)ethylcarbamate]",220
2,"O=C(NCCCn1ccnc1)OCCC1CCc2ccccc2N1S(=O)(=O)c1ccc(Cl)cc1 (stereo unspecified) [2-(1-(4-chlorophenylsulfonyl)-1,2,3,4-tetrahydroquinolin-2-yl)ethyl 3-(1H-imidazol-1-yl)propylcarbamate]",280
3,"CN1CCCC1CCNC(=O)OC[C@H]1CC[C@@H](c2ccccc2)N1S(=O)(=O)c1ccc(Cl)cc1 (stereo partly drawn) [((2R,5S)-1-(4-chlorophenylsulfonyl)-5-phenylpyrrolidin-2-yl)methyl 2-(1-methylpyrrolidin-2-yl)ethylcarbamate]",600

# Further lines, results first:
row,IC50 [nM],SMILES
1,180,"O=C(OCCCC1CCc2ccccc2N1S(=O)(=O)c1ccc(Cl)cc1)N1CCN(C2CCCCC2)CC1 (stereo unspecified) [3-(1-(4-chlorophenylsulfonyl)-1,2,3,4-tetrahydroquinolin-2-yl)propyl 4-cyclohexylpiperazine-1-carboxylate]"
2,540,"O=C(OC[C@H]1CC[C@@H](c2ccccc2)N1S(=O)(=O)c1ccc(Cl)cc1)N1CCN(CCO)CC1 [((2R,5S)-1-(4-chlorophenylsulfonyl)-5-phenylpyrrolidin-2-yl)methyl 4-(2-hydroxyethyl)piperazine-1-carboxylate]"
3,86,"O=C(NCCCn1ccnc1)OCCCC1CCc2ccccc2N1S(=O)(=O)c1ccc(Cl)cc1 (stereo unspecified) [3-(1-(4-chlorophenylsulfonyl)-1,2,3,4-tetrahydroquinolin-2-yl)propyl 3-(1H-imidazol-1-yl)propylcarbamate]"
